Here are results for 1 compound from ChEMBL document CHEMBL3745678, “Novel β-Carboline/Hydroxamic Acid Hybrids Targeting Both Histone Deacetylase and DNA Display High Anticancer Activity via Regulation of the p53 Signaling Pathway” (J Med Chem, 2015).

The test system of one data set is HDAC6 (Homo sapiens). Kind of data set: Selectivity index, ratio of IC50 for human recombinant HDAC8 to IC50 for human recombinant HDAC6.
The subject of data set [1] is Mus musculus. In words: Acute toxicity in ICR mouse assessed as abnormal activity at 240 mg/kg, ip measured for 14 days. It is filed as organism-based. As to conditions: in vivo, 336 h. Summed up: (§1)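 Female ICR mice, single intraperitoneal injection at 585.9, 468.8, […], 300 or 240 mg/kg, or vehicle control, n = 10 per group. Deaths counted at 1 h, 4 h, daily on days 1-4 and over days 5-14. Eating, drinking, body weight and activity observed for 14 days, with survival (%) taken on day 14. LD50 calculated from mortality.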

The nature of data set [2]: Acute toxicity in ICR mouse assessed as survival rate at 300 mg/kg, ip measured on day 14. It is filed as organism-based. As to conditions: in vivo. Summed up:
as §1

Data set [3] deals with Mus musculus. Kind of data set: Acute toxicity in ICR mouse assessed as death at 240 mg/kg, ip measured for 14 days. It is filed as organism-based. The settings on record: in vivo, 336 h. Summed up: as §1
The subject of data set [4] is Mus musculus. In words: Acute toxicity in ICR mouse assessed as death at 240 to 300 mg/kg, ip measured after 3 days. It is filed as organism-based. As to conditions: in vivo, 72 h. Summed up:
as §1

Another data set relates to LoVo. In words: Antiproliferative activity against human LoVo cells assessed as cell viability after 48 hrs by MTT assay. It is filed as functional, cell-based. In general terms: Formazan colour is commonly taken as a measure of viable cells.
Data set [5] can be described thus: Cytotoxicity against rat IEC-18 cells assessed as survival at 5 uM after 48 hrs by MTT assay. It is filed as cell-based. As to conditions: iec-18, 48 h. Summed up: (§2)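 HCT116 and rat IEC-18 cells incubated 48 h over a 0–5 µM range. Viability measured by MTT and expressed as % of control. GI50 taken from the inhibition curves; three independent experiments.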
Data set [6] concerns Mus musculus. Kind of data set: Acute toxicity in ICR mouse assessed as death at 240 mg/kg, ip measured after 4 days. It is filed as organism-based. As to conditions: in vivo, 96 h. A digest of the protocol:
as §1

Data set [7] concerns the target T1, Protein deacetylase HDAC6 (Homo sapiens, UniProt Q9UBN7).
T1 sequence (Q9UBN7 whole entry): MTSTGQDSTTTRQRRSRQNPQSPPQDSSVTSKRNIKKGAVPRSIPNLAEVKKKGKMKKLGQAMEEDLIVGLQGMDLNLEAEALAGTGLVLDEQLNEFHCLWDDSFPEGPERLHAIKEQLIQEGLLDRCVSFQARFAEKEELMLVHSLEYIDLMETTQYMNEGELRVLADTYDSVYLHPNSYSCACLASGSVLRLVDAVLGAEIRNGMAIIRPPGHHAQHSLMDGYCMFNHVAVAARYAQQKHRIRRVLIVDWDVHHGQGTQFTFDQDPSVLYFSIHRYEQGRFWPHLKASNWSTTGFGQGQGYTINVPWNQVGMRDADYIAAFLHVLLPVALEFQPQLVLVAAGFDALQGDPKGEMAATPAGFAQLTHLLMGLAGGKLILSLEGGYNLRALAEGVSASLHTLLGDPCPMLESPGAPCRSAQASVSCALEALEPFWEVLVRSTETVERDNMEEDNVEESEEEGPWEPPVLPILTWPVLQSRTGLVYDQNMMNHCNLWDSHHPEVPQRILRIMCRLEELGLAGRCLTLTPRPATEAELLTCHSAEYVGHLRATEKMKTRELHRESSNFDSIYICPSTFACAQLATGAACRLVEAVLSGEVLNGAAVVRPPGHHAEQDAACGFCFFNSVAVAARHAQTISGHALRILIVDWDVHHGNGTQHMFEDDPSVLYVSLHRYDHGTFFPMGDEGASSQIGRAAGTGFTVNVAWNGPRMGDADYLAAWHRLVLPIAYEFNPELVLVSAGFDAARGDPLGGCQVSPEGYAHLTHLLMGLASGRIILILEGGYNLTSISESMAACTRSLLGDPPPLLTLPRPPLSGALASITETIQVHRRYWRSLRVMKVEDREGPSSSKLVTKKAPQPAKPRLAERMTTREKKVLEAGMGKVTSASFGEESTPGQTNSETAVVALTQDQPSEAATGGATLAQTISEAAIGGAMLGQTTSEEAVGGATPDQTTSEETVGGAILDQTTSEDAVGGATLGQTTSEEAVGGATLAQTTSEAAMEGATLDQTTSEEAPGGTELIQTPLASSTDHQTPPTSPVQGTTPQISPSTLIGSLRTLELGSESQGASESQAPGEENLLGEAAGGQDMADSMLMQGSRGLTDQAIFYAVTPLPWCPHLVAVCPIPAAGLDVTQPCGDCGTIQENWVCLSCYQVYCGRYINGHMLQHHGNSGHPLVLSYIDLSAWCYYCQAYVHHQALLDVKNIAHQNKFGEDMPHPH
In words: Inhibition of recombinant human HDAC6 using Boc-Lys (Ac)-AMC as substrate after 60 mins by fluorometric analysis.

The nature of data set [8]: Antiproliferative activity against human HCT116 cells assessed as cell viability after 48 hrs by MTT assay. It is filed as functional, cell-based, HCT-116. The settings on record: Homo sapiens, HCT-116, 48 h.
In data set [9] the target is Histone deacetylase (Homo sapiens) (UniProt Q13547+O15379+Q9UBN7+Q92769+Q9UQL6+Q8WUI4+Q9BY41+Q96DB2+P56524+Q9UKV0+Q969S8). Kind of data set: Potency index, ratio of SAHA IC50 to compound IC50 for HDAC in human HeLa cell nuclear extract. It is filed as cell-based. A digest of the protocol:
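HDAC source was HeLa nuclear extract. Incubated with compound dilutions and Boc-Lys(Ac)-AMC substrate for 60 min at 37 °C, then lysine developer added for 30 min. Fluorescence read at ex 355/em 460 nm, activity expressed as % of control and IC50 fitted. Index = SAHA IC50 ÷ compound IC50.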

A short description of data set [10]: Acute toxicity in ICR mouse assessed as survival rate at 585.9 mg/kg, ip measured on day 14. It is filed as organism-based. The settings on record: in vivo. A digest of the protocol: as §1
Data set [11] concerns Mus musculus. Kind of data set: Acute toxicity in ICR mouse assessed as death at 240 to 585.9 mg/kg, ip measured after 1 hr. It is filed as organism-based. As to conditions: in vivo. A digest of the protocol:
as §1

Data set [12] in a line: Antiproliferative activity against human SW620 cells assessed as cell viability after 48 hrs by MTT assay. It is filed as functional, cell-based. As to conditions: SW-620, 48 h.
A short description of data set [13]: Antitumor activity against human HCT116 cells xenografted in BALB/c mouse assessed as tumor growth inhibition at 90 mg/kg, po measured twice per week over 22 days. It is filed as functional. As to conditions: HCT-116, po, 528 h, read-out: TGI.
The subject of a further data set is HCT-116. In words: Potency index, ratio of SAHA IC50 to compound IC50 for human HCT116 cells. It is filed as functional. Summed up:
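HCT116 cells seeded at 10^4 cells/ml and adhered overnight, then treated 48 h over a concentration series with 0.1% DMSO as control. MTT readout; IC50 derived from inhibition % = (1 − OD treated/OD control) × 100, three independent measurements. Index = SAHA IC50 ÷ compound IC50.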

Data set [14] can be described thus: Cytotoxicity against rat IEC-18 cells assessed as survival after 48 hrs by MTT assay. It is filed as cell-based. A digest of the protocol:
as §2

For a further data set, the target named is Histone deacetylase. Kind of data set: Inhibition of HDAC in human HeLa cell nuclear extract using Boc-Lys (Ac)-AMC as substrate after 60 mins by fluorometric analysis. It is filed as cell-based.

Regarding `COc1ccc(-c2nc(NC(=O)NCCCC(=O)NO)cc3c2[nH]c2ccccc23)cc1`, the results for the Ratio IC50 (with HDAC6 (Homo sapiens); in data set [9]; with HCT-116) were 5, 2 and 7, respectively. For the same compound, the Activity result (with Mus musculus [1]; in the data set on Mus musculus [3]; with Mus musculus [4]; in data set [5]; with Mus musculus [6]; with Mus musculus [11]) was “Non-toxic” throughout. Further, the survival at 14 day worked out at 90% in data set [2] and 30% in data set [10]. Besides, the IC50 – broadly, the concentration needed to halve the response being measured – in the data set with LoVo turned out to be 1630 nM; in data set [7], 34 nM; in data set [8] it was 830 nM; in data set [12] it was 940 nM; at Histone deacetylase, 270 nM. For the same compound, the concentration for 50% growth inhibition (GI50) (as a rule, the concentration giving 50% growth inhibition) in data set [8] turned out to be 1170 nM. Further, the inhibition in vivo at 90 mg/kg in data set [13] worked out at 61.6%. Also, the GI50 at 48 h in data set [14] came to 5460 nM.
